# Measurements published in PMC6634314 (Cell chemical biology, 2019).
# pIC50: −log10 of the molar value.
# Legend:
# [1] = system: PIP4K2C; assay: MIB washout assay; assay type: binding, Human; settings: H23 cells, 1 μM 4h, MIB pulldown ratio SM1-71/SM1-71-R
# [2] = biological target: T1, SRC (Homo sapiens, UniProt P12931); assay: MIB dose-dependent kinase inhibition assay; assay type: binding; settings: read-out: IC50 in the MIB assay, H23 cell lysate, overnight 4°C
# [3] = system: FGFR1; assay: MIB washout assay; assay type: binding, Human; settings: H23 cells, 1 μM 4h, MIB pulldown ratio SM1-71/SM1-71-R
# [4] = system: CSNK1A1; assay: MIB washout assay; assay type: binding, Human; settings: H23 cells, 1 μM 4h, MIB pulldown ratio SM1-71/SM1-71-R
# [5] = biological target: T2, LIMK1 (Homo sapiens, UniProt P53667); assay: MIB dose-dependent kinase inhibition assay; assay type: binding; settings: read-out: IC50 in the MIB assay, H23 cell lysate, overnight 4°C
# T2 sequence (P53667 whole entry): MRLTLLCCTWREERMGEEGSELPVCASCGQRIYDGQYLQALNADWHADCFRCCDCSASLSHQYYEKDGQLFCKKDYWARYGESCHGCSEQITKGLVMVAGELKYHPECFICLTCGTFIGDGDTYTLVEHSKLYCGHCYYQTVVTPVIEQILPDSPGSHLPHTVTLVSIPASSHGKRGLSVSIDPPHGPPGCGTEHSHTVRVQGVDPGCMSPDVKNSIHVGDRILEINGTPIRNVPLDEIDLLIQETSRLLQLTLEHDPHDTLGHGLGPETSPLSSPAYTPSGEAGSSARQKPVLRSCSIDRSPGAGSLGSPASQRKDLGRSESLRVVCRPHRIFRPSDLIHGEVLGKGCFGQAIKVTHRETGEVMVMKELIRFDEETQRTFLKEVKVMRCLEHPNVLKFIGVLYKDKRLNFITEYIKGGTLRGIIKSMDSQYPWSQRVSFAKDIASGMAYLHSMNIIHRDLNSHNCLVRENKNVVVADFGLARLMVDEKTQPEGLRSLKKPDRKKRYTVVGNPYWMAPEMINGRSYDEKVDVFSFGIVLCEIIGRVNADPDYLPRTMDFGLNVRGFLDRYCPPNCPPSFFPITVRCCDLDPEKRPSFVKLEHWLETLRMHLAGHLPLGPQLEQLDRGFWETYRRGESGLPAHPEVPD
# [6] = system: H23-KRAS^G12C non-small cell lung cancer (NSCLC) cell line; assay: proliferation assay; assay type: cell-based, Human
# Outline: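 NSCLC lines were mycoplasma-tested and treated with various concentrations of test compound for 72 h. Cell viability was then measured by CellTiter-Glo luminescence.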
# [7] = system: CSNK1G1; assay: MIB washout assay; assay type: binding, Human; settings: H23 cells, 1 μM 4h, MIB pulldown ratio SM1-71/SM1-71-R
# [8] = biological target: T1, SRC; assay: MIB washout assay; assay type: binding; settings: H23 cells, 1 μM 4h, MIB pulldown ratio SM1-71/SM1-71-R
# [9] = biological target: T2, LIMK1; assay: MIB washout assay; assay type: binding; settings: H23 cells, 1 μM 4h, MIB pulldown ratio SM1-71/SM1-71-R
# [10] = system: EPHA10; assay: MIB washout assay; assay type: binding, Human; settings: H23 cells, 1 μM 4h, MIB pulldown ratio SM1-71/SM1-71-R
# [11] = biological target: MAPK3 (Homo sapiens, UniProt P27361); assay: mass shift assay; assay type: binding; settings: incubated 4 and 24h
# MAPK3, sequence (P27361 whole entry): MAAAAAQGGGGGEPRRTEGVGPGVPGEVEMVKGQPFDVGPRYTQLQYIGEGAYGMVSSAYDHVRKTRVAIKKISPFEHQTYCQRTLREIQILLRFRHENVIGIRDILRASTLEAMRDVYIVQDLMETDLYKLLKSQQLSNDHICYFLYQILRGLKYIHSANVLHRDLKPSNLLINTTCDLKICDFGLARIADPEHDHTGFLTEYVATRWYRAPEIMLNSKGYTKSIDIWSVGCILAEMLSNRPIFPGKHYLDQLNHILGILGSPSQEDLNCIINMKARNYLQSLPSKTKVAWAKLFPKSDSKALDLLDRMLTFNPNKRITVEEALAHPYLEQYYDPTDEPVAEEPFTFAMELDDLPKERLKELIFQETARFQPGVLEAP
# Outline: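 Kinase protein at 0.12 mM in 10 mM HEPES pH 7.5, 500 mM NaCl, incubated with 0.2 mM test compound at 4°C for 4 h and 24 h. Samples were diluted in 0.1% formic acid and desalted on a C3 pre-column. ESI-TOF was run in positive mode at 120 V, and intact mass was obtained by deconvolution to detect the adduct.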
# T1 sequence (P12931 whole entry): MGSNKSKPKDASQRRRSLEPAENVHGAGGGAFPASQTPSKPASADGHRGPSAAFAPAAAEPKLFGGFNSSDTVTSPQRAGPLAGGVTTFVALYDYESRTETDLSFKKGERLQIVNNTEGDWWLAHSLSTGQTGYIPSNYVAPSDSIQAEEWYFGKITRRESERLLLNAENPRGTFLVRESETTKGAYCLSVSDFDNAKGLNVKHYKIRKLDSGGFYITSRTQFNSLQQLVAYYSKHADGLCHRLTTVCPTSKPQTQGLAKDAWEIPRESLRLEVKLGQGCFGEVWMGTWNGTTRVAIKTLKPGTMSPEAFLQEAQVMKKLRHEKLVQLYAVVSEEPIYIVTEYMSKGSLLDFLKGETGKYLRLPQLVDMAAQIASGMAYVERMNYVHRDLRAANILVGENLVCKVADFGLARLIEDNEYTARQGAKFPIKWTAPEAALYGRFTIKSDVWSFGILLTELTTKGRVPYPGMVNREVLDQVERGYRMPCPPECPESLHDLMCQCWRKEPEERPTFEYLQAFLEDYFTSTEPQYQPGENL
compound,measurement,setting,value
C=CC(=O)Nc1ccccc1Nc1nc(Nc2ccc(N3CCN(C)CC3)cc2)ncc1Cl [SM1-71],BI-0h,[1]; 0h post-washout,0.8
same,BI-6h,[1]; 6h post-washout,0.6
same,pIC50,[2],> 8.00
same,BI-0h,[3]; 0h post-washout,0.45
same,BI-6h,[3]; 6h post-washout,0.42
same,BI-0h,[4]; 0h post-washout,0.91
same,BI-6h,[4]; 6h post-washout,0.74
same,pIC50,[5],> 8.00
same,growth inhibitory effects,[6]; H23-KRAS^G12C cells (Fig. S2),strong growth inhibitory effects
same,pIC50,"[6]; proliferation assays, H23-KRAS^G12C cells (Fig. S2A)",6.40
same,BI-0h,[7]; 0h post-washout,0.55
same,BI-6h,[7]; 6h post-washout,0.81
same,BI-0h,[8]; 0h post-washout,0.19
same,BI-6h,[8]; 6h post-washout,0.13
same,BI-0h,[9]; 0h post-washout,0.21
same,BI-6h,[9]; 6h post-washout,0.23
same,BI-0h,[10]; 0h post-washout,0.72
same,BI-6h,[10]; 6h post-washout,0.63
same,covalent adduct formation (mass shift),[11],formed covalent adducts
